From ChEMBL document CHEMBL1255430, “Kinetic parameters of efflux of penicillins by the multidrug efflux transporter AcrAB-TolC of Escherichia coli” (Antimicrob Agents Chemother, 2010)
≈ marks a conversion by molar mass, not a printed value.

Columns and labels:
Escherichia coli [1] = experiment: Antimicrobial activity against Escherichia coli HN1157/pHSG576oxa7; type: functional
Escherichia coli [2] = experiment: Antimicrobial activity against Escherichia coli HN1157/pHSG576oxa7 assessed as minimal drug concentration; type: functional
Procedure, shortened: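 The inoculum was grown overnight in modified LB broth with 10 μg/ml chloramphenicol to keep the plasmid, diluted to OD660 0.1 and streaked across the gradient. Plates were read after overnight incubation at 30°C.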

[3] = Lipophilicity, log P of the compound; type: physicochemical; details: octanol/water
[4] = Permeability across Escherichia coli HN1157/pHSG576oxa7 assessed as permeability coefficient in presence of proton uncoupler carbonyl cyanide meta-chlorophenylhydrazone; type: ADME, organism-based; details: not told, read-out: permeability
Escherichia coli [5] = details: HN1157
[6] = substrate: Cc1onc(-c2ccccc2Cl)c1C(=O)N[C@@H]1C(=O)N2[C@@H]1SC(C)(C)[C@@H]2C(=O)O; experiment: (§1) Activity at Escherichia coli isolate 7181 beta-lactamase OXA-7
Procedure, shortened: (§2)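 Crude sonicates of E. coli HN1157 carrying low-copy pHSG576oxa7, grown 14 h at 30°C in modified LB with 10 μg/ml chloramphenicol (plus 0.1% glucose for some substrates). Extract equals OD600 0.025 cells (9.38 μg dry weight/ml) in 50 mM potassium phosphate, pH 7.0, 5 mM MgCl2. Penicillin hydrolysis stopped with TCA at 2 min. Microiodometric OD592 read after 30 min, minus a zero-time TCA blank. Km and Vmax expressed per mg cell dry weight.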

[7] = substrate: CCN1CCN(C(=O)N[C@@H](C(=O)N[C@@H]2C(=O)N3[C@@H]2SC(C)(C)[C@@H]3C(=O)O)c2ccccc2)C(=O)C1=O; experiment: as §1; procedure, shortened: as §2
[8] = substrate: Cc1onc(-c2ccccc2)c1C(=O)N[C@@H]1C(=O)N2[C@@H]1SC(C)(C)[C@@H]2C(=O)O; experiment: as §1; procedure, shortened: as §2
[9] = substrate: CC1(C)S[C@@H]2[C@H](NC(=O)COc3ccccc3)C(=O)N2[C@H]1C(=O)O; experiment: as §1; procedure, shortened: as §2
[10] = substrate: CC1(C)S[C@@H]2[C@H](NC(=O)[C@H](NC(=O)N3CCNC3=O)c3ccccc3)C(=O)N2[C@H]1C(=O)O; experiment: as §1; procedure, shortened: as §2
[11] = substrate: CC1(C)S[C@@H]2[C@H](NC(=O)[C@H](NC(=O)N3CCN(S(C)(=O)=O)C3=O)c3ccccc3)C(=O)N2[C@H]1C(=O)O; experiment: as §1; procedure, shortened: as §2
[12] = substrate: Cc1onc(-c2c(Cl)cccc2Cl)c1C(=O)N[C@@H]1C(=O)N2[C@@H]1SC(C)(C)[C@@H]2C(=O)O; experiment: as §1; procedure, shortened: as §2

Molecule: CC1(C)S[C@@H]2[C@H](NC(=O)[C@H](N)c3ccccc3)C(=O)N2[C@H]1C(=O)O [AMPICILLIN]
- MIC (Escherichia coli [1]): 39 µg/mL (≈ 112 µM)
- Activity (Escherichia coli [2]): 2.9 µM
- logP [3]: -1.03

Molecule: CC1(C)S[C@@H]2[C@H](NC(=O)[C@H](NC(=O)N3CCNC3=O)c3ccccc3)C(=O)N2[C@H]1C(=O)O [AZLOCILLIN]
- MIC (Escherichia coli [1]): 44 µg/mL (≈ 95.3 µM)
- Papp [4]: 40 ×10⁻⁶ cm/s
- Activity (Escherichia coli [2]): 1.3 µM
- logP [3]: 0.71
- K0.5 (Escherichia coli [5]): 1.06 µM

Molecule: Cc1onc(-c2ccccc2Cl)c1C(=O)N[C@@H]1C(=O)N2[C@@H]1SC(C)(C)[C@@H]2C(=O)O [CLOXACILLIN]
- MIC (Escherichia coli [1]): 295 µg/mL (≈ 677 µM)
- Papp [4]: 60 ×10⁻⁶ cm/s
- Activity (Escherichia coli [2]): 11 µM
- logP [3]: 2.8
- K0.5 (Escherichia coli [5]): 0.91 µM

Molecule: Cc1onc(-c2c(Cl)cccc2Cl)c1C(=O)N[C@@H]1C(=O)N2[C@@H]1SC(C)(C)[C@@H]2C(=O)O [DICLOXACILLIN]
- MIC (Escherichia coli [1]): 560 µg/mL (≈ 1190 µM)
- Papp [4]: 60 ×10⁻⁶ cm/s
- Activity (Escherichia coli [2]): 39 µM
- logP [3]: 3.4
- K0.5 (Escherichia coli [5]): 0.53 µM

Molecule: CC1(C)S[C@@H]2[C@H](NC(=O)[C@H](NC(=O)N3CCN(S(C)(=O)=O)C3=O)c3ccccc3)C(=O)N2[C@H]1C(=O)O [MEZLOCILLIN]
- MIC (Escherichia coli [1]): 30 µg/mL (≈ 55.6 µM)
- Papp [4]: 50 ×10⁻⁶ cm/s
- Activity (Escherichia coli [2]): 1.1 µM
- logP [3]: 0.67
- K0.5 (Escherichia coli [5]): 1.08 µM

Molecule: Cc1onc(-c2ccccc2)c1C(=O)N[C@@H]1C(=O)N2[C@@H]1SC(C)(C)[C@@H]2C(=O)O [OXACILLIN]
- MIC (Escherichia coli [1]): 282 µg/mL (≈ 702 µM)
- Papp [4]: 60 ×10⁻⁶ cm/s
- Activity (Escherichia coli [2]): 12 µM
- logP [3]: 2.1
- K0.5 (Escherichia coli [5]): 0.97 µM

Molecule: CC1(C)S[C@@H]2[C@H](NC(=O)COc3ccccc3)C(=O)N2[C@H]1C(=O)O [PENICILLIN V]
- MIC (Escherichia coli [1]): 178 µg/mL (≈ 508 µM)
- Papp [4]: 70 ×10⁻⁶ cm/s
- Activity (Escherichia coli [2]): 33 µM
- logP [3]: 1.54
- K0.5 (Escherichia coli [5]): 0.82 µM

Molecule: CCN1CCN(C(=O)N[C@@H](C(=O)N[C@@H]2C(=O)N3[C@@H]2SC(C)(C)[C@@H]3C(=O)O)c2ccccc2)C(=O)C1=O [PIPERACILLIN]
- MIC (Escherichia coli [1]): 46 µg/mL (≈ 88.9 µM)
- Papp [4]: 30 ×10⁻⁶ cm/s
- Activity (Escherichia coli [2]): 1.2 µM
- logP [3]: 0.45
- K0.5 (Escherichia coli [5]): 1.06 µM

B1: Beta-lactamase OXA-7 (Escherichia coli), P35695 (protein)
chain: MKTFAAYVITACLSSTALASSITENTFWNKEFSAEAVNGVFVLCKSSSKLACATNNLARASKEYLPASTFKIPNAIIGLETGVIKNEHQIFKWDGKPRAMKQWERDLSLRGAIQVSAVPVFQQIAREVGEVRMQKYLKKFSYGNQNISGGIDKFWLEGQLRISAVNQVEFLESLFLNKLSASKENQLIVKEALVTEAPEYLVHSKTGFSGVGTESNPGVAWWVGWVEKGAEVYFFAFNMDIDNENKLPLRKSIPTKIMASEGIIGG
- Km [6]: 31 µM
- Km [7]: 34 µM
- Km [8]: 52 µM
- Km [9]: 29 µM
- Km [10]: 18 µM
- Km [11]: 29 µM
- Km [12]: 34 µM
